Experimental data from paper PMC12642897 (Journal of Enzyme Inhibition and Medicinal Chemistry, 2025).

Tests used:
[1] = molecular target: α-glucosidase (Saccharomyces cerevisiae, UniProt P53341); experiment: α-Glucosidase enzyme kinetic analysis; assay type: biochemical; conditions: Lineweaver–Burk plot
Procedure, shortened: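 Yeast (S. cerevisiae) α-glucosidase in phosphate buffer, pH 6.8. p-NPG at 0.625, 1.25 and 2.5 mM was crossed with four concentrations of each test compound (sets of 7–40, 20–80 or 2–12 µM). Incubated 10 min at 37 °C, stopped with 0.2 M Na₂CO₃, read at 405 nm. Lineweaver–Burk plots assign inhibition mode.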

[2] = molecular target: T1, PTP1B (Homo sapiens, UniProt P18031); experiment: PTP1B inhibition assay; assay type: biochemical; conditions: PTP1B IC50, isolated compounds and positive control; tested 1 to 100 µM
T1 sequence (P18031 1-435): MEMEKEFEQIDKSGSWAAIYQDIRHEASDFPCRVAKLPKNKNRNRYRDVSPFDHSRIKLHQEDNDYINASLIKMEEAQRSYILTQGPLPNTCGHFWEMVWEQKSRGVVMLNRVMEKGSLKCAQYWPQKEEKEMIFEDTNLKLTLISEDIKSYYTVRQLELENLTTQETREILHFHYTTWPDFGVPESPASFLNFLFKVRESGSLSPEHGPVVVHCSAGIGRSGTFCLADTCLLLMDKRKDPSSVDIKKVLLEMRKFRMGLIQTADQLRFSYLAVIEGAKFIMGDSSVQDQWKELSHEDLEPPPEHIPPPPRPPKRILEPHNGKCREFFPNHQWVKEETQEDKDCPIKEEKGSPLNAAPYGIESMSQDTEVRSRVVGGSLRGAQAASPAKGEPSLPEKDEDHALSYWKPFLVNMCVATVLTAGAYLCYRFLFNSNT

[3] = molecular target: T1, PTP1B; experiment: PTP1B enzyme kinetic analysis; assay type: biochemical; conditions: for Ki: PTP1B Ki value, secondary plot
Procedure, shortened: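 Human recombinant PTP1B in 50 mM citrate buffer (pH 6.0) with 0.1 M NaCl, 1 mM EDTA and 1 mM DTT. Test compound at 2, 4, 10 and 12 µM was crossed with p-NPP at 0.5, 1 and 2 mM. Enzyme plus inhibitor preincubated 10 min at 37 °C, then substrate added for 20 min at 37 °C. NaOH stop, A405. Lineweaver–Burk for mode; secondary plots for Kic/Kiu.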

[4] = molecular target: α-glucosidase enzyme from Saccharomyces cerevisiae (Saccharomyces cerevisiae, UniProt P53341); experiment: α-Glucosidase inhibition assay; assay type: biochemical
[5] = molecular target: rat sucrase; conditions: read-out: IC50 against rat sucrase; ref 44 (Barber's review); cited from earlier work
[6] = molecular target: rat maltase; conditions: read-out: IC50 against rat maltase; ref 44 (Barber's review); cited from earlier work

α-glucosidase enzyme from Saccharomyces cerevisiae, sequence (P53341 whole entry): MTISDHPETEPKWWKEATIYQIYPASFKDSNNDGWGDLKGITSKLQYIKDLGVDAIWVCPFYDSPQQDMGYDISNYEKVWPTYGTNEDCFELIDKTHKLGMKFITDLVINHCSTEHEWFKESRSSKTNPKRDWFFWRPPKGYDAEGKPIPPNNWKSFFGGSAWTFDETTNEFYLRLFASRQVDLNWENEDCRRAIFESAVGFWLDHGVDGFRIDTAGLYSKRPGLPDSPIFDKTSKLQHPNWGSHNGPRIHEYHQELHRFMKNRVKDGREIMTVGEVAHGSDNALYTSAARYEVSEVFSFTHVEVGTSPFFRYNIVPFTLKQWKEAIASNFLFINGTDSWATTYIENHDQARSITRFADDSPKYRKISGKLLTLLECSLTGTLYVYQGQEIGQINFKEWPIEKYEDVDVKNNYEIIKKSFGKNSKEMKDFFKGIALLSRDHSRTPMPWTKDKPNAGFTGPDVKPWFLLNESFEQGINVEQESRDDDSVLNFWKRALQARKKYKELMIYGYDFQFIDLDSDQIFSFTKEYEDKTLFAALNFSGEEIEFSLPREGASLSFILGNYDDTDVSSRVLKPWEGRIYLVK
α-glucosidase, sequence (P53341 whole entry): as above

With `O=c1oc(-c2ccc(O)c(O)c2)cc2cccc(O)c12` [Compound 12, Thunberginol A] as the compound, how does the “α-glucosidase Inhibition type” value [1] read?
Its value is “Uncompetitive”.

What about the IC50 [2] of the same compound?
Its IC50 is 8 ± 1.1 µM.

And the “PTP1B Inhibition type” value ([3]; Lineweaver–Burk plot)?
Its value is “mixed-type”.

What about the Ki ([3]; Kic) of the same compound?
The Ki was 12.2 µM.

And the Ki ([3]; Kiu)?
The Ki was 5.5 µM.

And the IC50 [4]?
The IC50 was 3.4 ± 0.2 µM.

And the “α-glucosidase potency relative to acarbose” value ([4]; ratio of IC50 values)?
Its value is “over 70 times”.

Which results are given for `O=c1c(O)c(-c2ccc(O)c(O)c2)oc2cc(O)cc(O)c12` [quercetin]?
IC50 [5]: > 400 µM; IC50 [6]: 281 µM
